Reference: ChEMBL document CHEMBL1268860, “Revision of the Structures of 1,5-Dihydroxy-3,8-epoxyvalechlorine, Volvaltrate B, and Valeriotetrate C from Valeriana jatamansi and V. officinalis” (J Nat Prod, 2010)

Experiments:
Assay type in all cases: functional, cell-based
A549 = test: Cytotoxicity against human A549 cells after 24 hrs by MTT assay; settings: A549, 24 h
Procedure, shortened: (§1)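 Cell lines from ATCC, seeded at 3000 cells per well and left 24 h before exposure to a range of compound concentrations. After 24 h of exposure, MTT was added and the plates were incubated another 24 h. Viability was read as absorbance at 570 nm, and IC50 values were calculated from these readings. Paclitaxel served as the positive control.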

[1] = Cytotoxicity against human PC3M cells after 24 hrs by MTT assay; settings: PC-3M; procedure, shortened: as §1
HCT-8 = test: Cytotoxicity against human HCT8 cells after 24 hrs by MTT assay; settings: HCT-8, 24 h; procedure, shortened: as §1
Bel-7402 = test: Cytotoxicity against human Bel7402 cells after 24 hrs by MTT assay; settings: Bel-7402, 24 h; procedure, shortened: as §1

| Compound | IC50 (A549) [µM] | IC50 [1] [µM] | IC50 (HCT-8) [µM] | IC50 (Bel-7402) [µM] |
| --- | --- | --- | --- | --- |
| C=C1[C@H]2O[C@@H](O)[C@@H]3[C@](CCl)(O2)[C@@H](OC(C)=O)C[C@]13O | > 10 | > 10 | > 10 | > 10 |
| C=C1[C@H]2O[C@@H](OC)[C@@H]3[C@](CCl)(O2)[C@@H](OC(C)=O)C[C@]13O | > 10 | > 10 | > 10 | > 10 |
| C=C1[C@H]2O[C@H](OCC)[C@@H]3[C@](CCl)(O2)[C@@H](OC(C)=O)C[C@]13O | > 10 | > 10 | > 10 | > 10 |
| C=C1[C@H]2O[C@H](OC)[C@@H]3[C@](CCl)(O2)[C@@H](OC(C)=O)C[C@]13O | > 10 | > 10 | > 10 | > 10 |
| C=C1[C@H]2O[C@@H](OCC)[C@@H]3[C@](CCl)(O2)[C@@H](OC(C)=O)C[C@]13O | > 10 | > 10 | > 10 | > 10 |
| CC(=O)O[C@H]1C[C@]2(O)C(COC(=O)[C@H](OC(=O)CC(C)C)C(C)C)=CO[C@@H](OC(=O)CC(C)C)[C@@H]2[C@@]1(O)CCl [VOLVALTRATE B] | 8.5 | 2 | 3.2 | 6.1 |
